Several values for one entry are separate records, joined by “and”; a condition that tells them apart may be missing. Equal entries are not always repeated.
Columns and labels:
Mus musculus [1] = assay: Percent reduction of analgesia induced by U-50,488 at 15 mg/kg after sc administration was measured in mice; format: functional; conditions: route subcutaneous
Summary of the method: (§1)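 Mice received the opioid agonist sc (morphine 10 mg/kg or U-50,488 15 mg/kg), then the test compound sc 20 min later in saline (10 mL/kg). Writhing was then induced with acetic acid. Read-out was percent reduction of agonist-induced analgesia.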

Mus musculus [2] = assay: Percent reduction of analgesia induced by morphine at 10 mg/kg after sc administration was measured in mice; format: functional; conditions: route subcutaneous; summary of the method: as §1
Oryctolagus cuniculus [3] = assay: Percent change of rate in the respiratory activity was measured in rabbit at 0.1 mg/kg dose given intravenously; format: functional; conditions: route intravenous
Summary of the method: (§2)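 Rabbits were dosed iv in saline (1.5 mL/kg); 1 N HCl was sometimes added to dissolve the compound. Percent change (±SE) in respiratory volume and rate was recorded.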

Opioid receptor = Opioid receptor (Rattus norvegicus, UniProt P33533+P34975+P33535); assay: Inhibition of [3H]naloxone binding to opioid receptor in presence of NaCl; format: protein assay
Summary of the method: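 Rat (male F1-albino, 140–180 g) whole brain minus cerebellum, homogenised in ice-cold 50 mmol/L Tris-HCl pH 7.4 with NaCl, centrifuged 18000g 10 min and rehomogenised. Nonspecific binding defined with 1 μmol/L levallorphan. Competitor tested at ≥5 concentrations in duplicate, two independent runs. IC50 taken graphically or from a least-squares sigmoid fit.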

Oryctolagus cuniculus [4] = assay: Percent change of rate in the respiratory activity was measured in rabbit at the 1 mg/kg dose given intravenously; format: functional; conditions: route intravenous; summary of the method: as §2
[5] = biological target: Kappa-type opioid receptor (Cavia porcellus) (UniProt P41144)
Sequence of Kappa-type opioid receptor (Cavia porcellus) (P41144 whole entry): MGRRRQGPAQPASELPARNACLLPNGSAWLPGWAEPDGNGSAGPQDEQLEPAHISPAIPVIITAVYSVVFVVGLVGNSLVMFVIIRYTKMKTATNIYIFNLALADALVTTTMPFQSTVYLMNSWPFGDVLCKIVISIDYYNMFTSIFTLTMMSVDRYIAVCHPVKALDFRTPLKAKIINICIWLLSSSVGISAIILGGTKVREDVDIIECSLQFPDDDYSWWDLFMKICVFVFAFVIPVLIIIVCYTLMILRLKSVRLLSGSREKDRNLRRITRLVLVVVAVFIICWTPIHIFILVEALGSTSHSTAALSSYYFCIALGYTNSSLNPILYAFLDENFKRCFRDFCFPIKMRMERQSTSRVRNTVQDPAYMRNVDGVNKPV

[6] = biological target: Delta-type opioid receptor (Mus musculus) (UniProt P32300); conditions: Vas deferens
Sequence of Delta-type opioid receptor (Mus musculus) (P32300 whole entry): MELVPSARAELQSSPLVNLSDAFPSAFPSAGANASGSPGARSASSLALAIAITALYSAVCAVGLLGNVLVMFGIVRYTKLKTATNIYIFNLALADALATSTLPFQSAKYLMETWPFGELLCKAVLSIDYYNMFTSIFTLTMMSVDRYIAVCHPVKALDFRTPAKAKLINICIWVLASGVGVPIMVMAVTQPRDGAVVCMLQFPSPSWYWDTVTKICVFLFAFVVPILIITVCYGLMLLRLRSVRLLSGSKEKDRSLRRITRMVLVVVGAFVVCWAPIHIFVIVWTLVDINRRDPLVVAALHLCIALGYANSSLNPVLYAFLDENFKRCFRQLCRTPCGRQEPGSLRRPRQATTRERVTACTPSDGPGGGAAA

[7] = biological target: Delta-type opioid receptor (Rattus norvegicus) (UniProt P33533); conditions: Vas deferens
Sequence of Delta-type opioid receptor (Rattus norvegicus) (P33533 whole entry): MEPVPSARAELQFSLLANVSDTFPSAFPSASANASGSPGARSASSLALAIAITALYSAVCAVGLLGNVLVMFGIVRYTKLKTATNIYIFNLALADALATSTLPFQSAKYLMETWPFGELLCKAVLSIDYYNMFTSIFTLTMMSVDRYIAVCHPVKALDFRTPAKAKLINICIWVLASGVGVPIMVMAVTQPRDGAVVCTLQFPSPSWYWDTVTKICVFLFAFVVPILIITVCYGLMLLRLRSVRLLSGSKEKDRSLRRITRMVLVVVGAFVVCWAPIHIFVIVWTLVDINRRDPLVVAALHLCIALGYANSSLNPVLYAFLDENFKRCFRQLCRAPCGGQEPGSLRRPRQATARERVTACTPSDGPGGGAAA

[8] = biological target: Mu-type opioid receptor (Cavia porcellus) (UniProt P97266)
Sequence of Mu-type opioid receptor (Cavia porcellus) (P97266 whole entry): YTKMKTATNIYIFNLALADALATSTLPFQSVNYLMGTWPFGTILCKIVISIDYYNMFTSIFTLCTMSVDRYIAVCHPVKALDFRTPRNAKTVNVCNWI

Oryctolagus cuniculus [9] = assay: Percent change of volume in the respiratory activity was measured in rabbit at the 1 mg/kg dose given intravenously; format: functional; conditions: route intravenous; summary of the method: as §2
[10] = biological target: Mu-type opioid receptor (Rattus norvegicus) (UniProt P33535); conditions: Vas deferens
Sequence of Mu-type opioid receptor (Rattus norvegicus) (P33535 whole entry): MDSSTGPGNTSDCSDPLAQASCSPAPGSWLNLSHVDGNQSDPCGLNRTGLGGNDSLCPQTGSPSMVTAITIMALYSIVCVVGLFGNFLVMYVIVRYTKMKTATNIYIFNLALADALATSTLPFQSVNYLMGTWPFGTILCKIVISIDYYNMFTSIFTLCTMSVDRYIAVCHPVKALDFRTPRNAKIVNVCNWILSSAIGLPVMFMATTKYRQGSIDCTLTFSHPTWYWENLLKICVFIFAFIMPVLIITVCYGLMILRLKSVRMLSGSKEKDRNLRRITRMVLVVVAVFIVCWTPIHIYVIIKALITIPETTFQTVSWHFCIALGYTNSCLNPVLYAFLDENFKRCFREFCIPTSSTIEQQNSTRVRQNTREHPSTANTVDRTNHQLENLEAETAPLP

[11] = biological target: Mu-type opioid receptor (Mus musculus) (UniProt P42866); conditions: Vas deferens
Sequence of Mu-type opioid receptor (Mus musculus) (P42866 whole entry): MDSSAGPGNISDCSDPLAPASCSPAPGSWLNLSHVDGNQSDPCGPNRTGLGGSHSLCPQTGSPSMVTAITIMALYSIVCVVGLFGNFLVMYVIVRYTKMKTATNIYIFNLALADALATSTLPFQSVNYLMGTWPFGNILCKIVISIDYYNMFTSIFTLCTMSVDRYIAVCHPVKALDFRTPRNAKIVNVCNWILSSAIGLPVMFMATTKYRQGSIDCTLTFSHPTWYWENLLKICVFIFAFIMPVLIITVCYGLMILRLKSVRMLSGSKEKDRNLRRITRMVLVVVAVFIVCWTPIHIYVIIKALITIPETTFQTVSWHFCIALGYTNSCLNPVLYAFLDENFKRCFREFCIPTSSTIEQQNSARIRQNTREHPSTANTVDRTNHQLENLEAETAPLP

[12] = biological target: Kappa-type opioid receptor (Mus musculus) (UniProt P33534); conditions: Vas deferens
Sequence of Kappa-type opioid receptor (Mus musculus) (P33534 whole entry): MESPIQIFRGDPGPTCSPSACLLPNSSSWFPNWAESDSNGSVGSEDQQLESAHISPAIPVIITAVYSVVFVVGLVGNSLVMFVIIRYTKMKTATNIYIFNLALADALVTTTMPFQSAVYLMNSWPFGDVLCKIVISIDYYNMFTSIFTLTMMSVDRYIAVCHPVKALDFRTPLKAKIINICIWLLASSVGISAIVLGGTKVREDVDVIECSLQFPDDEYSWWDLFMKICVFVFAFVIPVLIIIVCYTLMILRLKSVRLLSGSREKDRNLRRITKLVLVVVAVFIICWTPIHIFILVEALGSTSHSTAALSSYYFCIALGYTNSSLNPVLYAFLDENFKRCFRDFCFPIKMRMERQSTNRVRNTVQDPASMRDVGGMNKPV

Oryctolagus cuniculus [13] = assay: Percent change of volume in the respiratory activity was measured in rabbit at the 0.1 mg/kg dose given intravenously; format: functional; conditions: route intravenous; summary of the method: as §2
Oryctolagus cuniculus [14] = assay: Percent change of rate in the respiratory activity was measured in rabbit at the 0.1 mg/kg dose given intravenously; format: functional; conditions: route intravenous; summary of the method: as §2

**Q.** How did the Reduction (Mus musculus [1]) turn out when O=C1CC[C@@]2(O)[C@H]3Cc4ccc(O)c5c4[C@@]2(CCN3CC2CC2)[C@H]1O5 [NALTREXONE] was run?
**A.** 19%

**Q.** And the Reduction (Mus musculus [2])?
**A.** 94%

**Q.** What about the Rate change (Oryctolagus cuniculus [3]) of the same compound?
**A.** 7.5%

**Q.** Which IC50 (Opioid receptor) does the source give for C=CCN1CC[C@]23CCCC[C@H]2[C@H]1Cc1ccc(O)cc13 [LEVALLORPHAN] here?
**A.** 1.1 nM and 0.54 nM

**Q.** Which Rate change (Oryctolagus cuniculus [4]) does the source give for COc1cccc2c1[C@]13CCN(CC4CC4)[C@H](C2)[C@]1(OC)CCC(=O)C3 [CYPRODIME] here?
**A.** -6.9%

**Q.** And the Ke [5]?
**A.** 1160 nM

**Q.** What about the Ke [6] of the same compound?
**A.** 6.11 µM

**Q.** What about the Ke [7] of the same compound?
**A.** 4.56 µM

**Q.** What about the Ke [8] of the same compound?
**A.** 31 nM

**Q.** What about the Volume change (Oryctolagus cuniculus [9]) of the same compound?
**A.** 21%

**Q.** What about the Ke [10] of the same compound?
**A.** 61.6 nM

**Q.** And the Ke [11]?
**A.** 55.4 nM

**Q.** What about the Ke [12] of the same compound?
**A.** 1550 nM

**Q.** Which Reduction (Mus musculus [1]) does the source give for C=CCN1CC[C@]23c4c5ccc(O)c4O[C@H]2C(=O)CC[C@@]3(O)[C@H]1C5 [NALOXONE] here?
**A.** 83%

**Q.** What about the Reduction (Mus musculus [2]) of the same compound?
**A.** 87%

**Q.** And the Volume change (Oryctolagus cuniculus [13])?
**A.** 23%

**Q.** And the Rate change (Oryctolagus cuniculus [14])?
**A.** 7.3%

From ChEMBL document CHEMBL1124394, “Synthesis and biological evaluation of 14-alkoxymorphinans. 2. (-)-N-(cyclopropylmethyl)-4,14-dimethoxymorphinan-6-one, a selective mu opioid receptor antagonist” (J Med Chem, 1989)
